Among all 20,000 compounds or so, about 25 (0.1%) were called active.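 The calls were made as follows: active = mean replicate protection from cytokine-induced ATP loss at least 50% and at least 75% of replicates each reaching 50%; inconclusive = meets only one of the two criteria, mean or replicate share; inactive = fails both the mean and replicate share criteria.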 The sample as a whole holds a higher share of actives than the screen did.
Experiment: protection of INS-1E cells from cytokine death, primary screen, ATP luminescence, single point (AID 488910)
Details: INS-1E cytokine-induced death, 48 h, at 10 µM, active compounds read high, normalised: neutral wells 0, positive control 100
Summary of the method: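 Assay system: INS-1E rat insulinoma cells. Amount: 8000 cells per well. Medium: phenol-red-free RPMI with 5% fetal bovine serum. Reagent: IL-1β, TNF-α and IFN-γ cytokine mix. Doses: one compound concentration, pin transfer. Schedule: 48 h co-treatment, 10 min post-lysis read. Detection: CellTiter-Glo luminescence measuring cellular ATP.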

Row | SMILES | protection from cytokine-induced ATP loss
1 | Cc1ccc(S(=O)(=O)N(C)C[C@@H]2OCCCC[C@@H](C)Oc3ccc(NS(=O)(=O)c4ccccc4)cc3C(=O)N([C@H](C)CO)C[C@@H]2C)cc1 | -4.67% (inactive)
2 | CC(C)NC(=O)Nc1cccc2c1O[C@@H](CN(C)Cc1ccc(C(=O)O)cc1)[C@@H](C)CN([C@H](C)CO)C2=O | 5.94% (inactive)
3 | CNC[C@H]1Oc2ccc(NC(=O)C3CCCCC3)cc2C(=O)N([C@H](C)CO)C[C@@H]1C | 1.62% (inactive)
4 | C[C@@H]1CN([C@H](C)CO)C(=O)c2cccc(NC(=O)c3cnccn3)c2O[C@@H]1CN(C)Cc1ccncc1 | 3.26% (inactive)
5 | Cc1ccc(S(=O)(=O)Nc2ccc3c(c2)C(=O)N([C@H](C)CO)C[C@H](C)[C@H](CN(C)Cc2ccccc2)OCCCC[C@@H](C)O3)cc1 | -2.3% (inactive)
6 | C[C@@H]1CN([C@H](C)CO)C(=O)Cc2cc(NC(=O)c3ccncc3)ccc2O[C@@H]1CN(C)Cc1ccncc1 | 13.2% (inactive)
7 | COc1ccc(CN(C)C[C@H]2Oc3c(NS(=O)(=O)c4ccccc4)cccc3C(=O)N([C@@H](C)CO)C[C@H]2C)cc1 | 2.69% (inactive)
8 | C[C@@H]1CN([C@H](C)CO)C(=O)Cc2cc(NC(=O)Cn3cnnn3)ccc2O[C@H]1CN(C)Cc1ccc(C(F)(F)F)cc1 | 1.99% (inactive)
9 | CNC[C@H]1OCCCC[C@@H](C)Oc2ccc(NC(=O)Cc3ccccc3)cc2C(=O)N([C@H](C)CO)C[C@@H]1C | -7.6% (inactive)
10 | Cc1noc(C)c1NC(=O)Nc1ccc2c(c1)C(=O)N([C@@H](C)CO)C[C@@H](C)[C@@H](CN(C)CC1CCCCC1)O2 | 3.33% (inactive)
11 | C[C@@H]1CN([C@@H](C)CO)C(=O)Cc2cc(NS(=O)(=O)c3cccs3)ccc2O[C@@H]1CN(C)S(=O)(=O)c1ccc(F)cc1 | 4.38% (inactive)
12 | C[C@H]1CN([C@@H](C)CO)C(=O)Cc2cc(NS(=O)(=O)c3cccs3)ccc2O[C@@H]1CN(C)S(=O)(=O)c1cn(C)cn1 | 6.75% (inactive)
13 | O=C(O)CCCCCCC(=O)N/N=C/c1ccncc1Br | 6.66% (inactive)
14 | C[C@H]1CN([C@@H](C)CO)C(=O)Cc2cc(NC(=O)Cn3cnnn3)ccc2O[C@H]1CN(C)Cc1ccc(C(=O)O)cc1 | 10.1% (inactive)
15 | C[C@H](CO)N1C[C@H](C)[C@H](CN(C)S(C)(=O)=O)Oc2ccc(NC(=O)Nc3ccc(F)cc3)cc2C1=O | 2.55% (inactive)
16 | C[C@H](CO)N1C[C@H](C)[C@H](CN(C)C)Oc2ccc(NC(=O)c3ccncc3)cc2CC1=O | 2% (inactive)
17 | Cc1ccc(S(=O)(=O)Nc2ccc3c(c2)CC(=O)N([C@H](C)CO)C[C@@H](C)[C@H](CN(C)S(=O)(=O)c2c(C)noc2C)O3)cc1 | 3.93% (inactive)
18 | Cc1ccc(S(=O)(=O)Nc2ccc3c(c2)C(=O)N([C@@H](C)CO)C[C@H](C)[C@H](CN(C)C(=O)Nc2ccc(C(F)(F)F)cc2)O3)cc1 | -7.22% (inactive)
19 | C[C@H](CO)N1C[C@H](C)[C@@H](CN(C)Cc2ccc3c(c2)OCO3)Oc2c(cccc2N(C)C)C1=O | -11% (inactive)

Row | SMILES | protection from cytokine-induced ATP loss
20 | C[C@H](CO)N1C[C@H](C)[C@H](CN(C)C(=O)Nc2ccc(F)cc2)Oc2c(NC(=O)c3cnccn3)cccc2C1=O | 8.13% (inactive)
21 | C[C@H]1CN([C@@H](C)CO)C(=O)c2cc(NS(=O)(=O)c3ccc(Cl)cc3)ccc2O[C@H]1CN(C)Cc1ccc(Oc2ccccc2)cc1 | -11.4% (inactive)
22 | C[C@H](CO)N1C[C@H](C)[C@@H](CN(C)S(=O)(=O)c2ccccc2)Oc2c(NC(=O)c3ccc(-c4nccs4)cc3)cccc2C1=O | 5.11% (inactive)
23 | Cc1ccc(S(=O)(=O)N(C)C[C@@H]2Oc3ccc(NC(=O)c4ccncc4)cc3CC(=O)N([C@H](C)CO)C[C@H]2C)cc1 | -0.881% (inactive)
24 | O=C(N/N=C/c1c[nH]c2ccccc12)c1ccccc1O | -18.7% (inactive)
25 | Cc1ccc(S(=O)(=O)N(C)C[C@H]2Oc3ccc(NC(=O)CCCCCC(=O)Nc4ccccc4N)cc3C(=O)N([C@H](C)CO)C[C@H]2C)cc1 | -6.48% (inactive)
26 | Cc1noc(C)c1NC(=O)Nc1ccc2c(c1)C(=O)N([C@H](C)CO)C[C@@H](C)[C@@H](CN(C)Cc1ccccc1)O2 | 2.87% (inactive)
27 | C[C@H](CO)N1C[C@H](C)[C@H](CN(C)Cc2ccc(Oc3ccccc3)cc2)Oc2c(NC(=O)CCCCCC(=O)Nc3ccccc3N)cccc2C1=O | -9.83% (inactive)
28 | C[C@@H]1CN([C@@H](C)CO)C(=O)c2cccc(NS(=O)(=O)c3cccs3)c2O[C@H]1CN(C)Cc1ccncc1 | 4.56% (inactive)
29 | C[C@@H]1CN([C@H](C)CO)C(=O)c2cccc(NC(=O)C3CCCCC3)c2O[C@@H]1CN(C)C(=O)NC1CCCCC1 | 6.03% (inactive)
30 | C[C@@H]1CN([C@H](C)CO)C(=O)c2cc(NC(=O)CCCCCC(=O)Nc3ccccc3N)ccc2O[C@H]1CN(C)C(=O)Nc1ccc(C(F)(F)F)cc1 | 1.3% (inactive)
31 | O=C(N/N=C/c1ccc(Oc2ccccc2)cc1)c1ccccn1 | 4.62% (inactive)
32 | CC(C)NC(=O)N(C)C[C@@H]1Oc2ccc(NC(=O)CCCCCC(=O)Nc3ccccc3N)cc2C(=O)N([C@@H](C)CO)C[C@H]1C | 12.1% (inactive)
33 | C[C@@H]1CN([C@H](C)CO)C(=O)Cc2cc(NC(=O)Cn3cnnn3)ccc2O[C@H]1CN(C)Cc1ccc(Cl)c(Cl)c1 | 4.05% (inactive)
34 | CC(C)NC(=O)Nc1ccc2c(c1)CC(=O)N([C@H](C)CO)C[C@@H](C)[C@@H](CN(C)C(=O)Nc1ccc3c(c1)OCO3)O2 | 9.22% (inactive)
35 | CC(C)NC(=O)N(C)C[C@H]1Oc2ccc(NS(C)(=O)=O)cc2CC(=O)N([C@@H](C)CO)C[C@@H]1C | 2.48% (inactive)
36 | CC(C)NC(=O)Nc1cccc2c1O[C@H](CN(C)S(=O)(=O)c1cccs1)[C@@H](C)CN([C@H](C)CO)C2=O | 5.81% (inactive)
37 | Cc1ccc(S(=O)(=O)N(C)C[C@H]2Oc3c(NS(=O)(=O)c4cccs4)cccc3C(=O)N([C@@H](C)CO)C[C@@H]2C)cc1 | -3.52% (inactive)
38 | O=C(NO)c1cccc(C(=O)N/N=C/c2c(F)c(F)c(F)c(F)c2F)c1 | -2.52% (inactive)

Row | SMILES | protection from cytokine-induced ATP loss
39 | Cc1noc(C)c1NC(=O)N(C)C[C@H]1Oc2ccc(NC(=O)C3CCCCC3)cc2CC(=O)N([C@@H](C)CO)C[C@H]1C | 4.09% (inactive)
40 | Cc1noc(C)c1NC(=O)Nc1ccc2c(c1)CC(=O)N([C@H](C)CO)C[C@@H](C)[C@@H](CN(C)Cc1ccc(C(F)(F)F)cc1)O2 | 10.5% (inactive)
41 | COc1ccc(NC(=O)N(C)C[C@@H]2Oc3c(NC(=O)C4CCOCC4)cccc3C(=O)N([C@H](C)CO)C[C@@H]2C)cc1 | 5.6% (inactive)
42 | Cc1noc(C)c1NC(=O)N(C)C[C@@H]1Oc2ccc(NS(=O)(=O)c3ccc(Cl)cc3)cc2C(=O)N([C@@H](C)CO)C[C@H]1C | 5.78% (inactive)
43 | CC(C)NC(=O)N(C)C[C@H]1Oc2c(NC(=O)C3CCCCC3)cccc2C(=O)N([C@@H](C)CO)C[C@H]1C | 10.6% (inactive)
44 | Cc1ccc(S(=O)(=O)Nc2ccc3c(c2)CC(=O)N([C@H](C)CO)C[C@@H](C)[C@H](CN(C)Cc2ccc(C(F)(F)F)cc2)O3)cc1 | 4.83% (inactive)
45 | C[C@H]1CN([C@@H](C)CO)C(=O)Cc2cc(NC(=O)Nc3cccc4ccccc34)ccc2O[C@@H]1CN(C)S(=O)(=O)c1cn(C)cn1 | 4.42% (inactive)
46 | C[C@@H]1CCCCO[C@@H](CN(C)C(=O)CCCN(C)C)[C@@H](C)CN([C@H](C)CO)C(=O)c2cc(NC(=O)Nc3ccc(F)cc3)ccc2O1 | 9.84% (inactive)
47 | C[C@H]1CN([C@@H](C)CO)C(=O)Cc2cc(NC(=O)Nc3ccc(F)cc3)ccc2O[C@H]1CN(C)C(=O)Nc1ccc(C(F)(F)F)cc1 | -14.8% (inactive)
48 | COc1ccc(NC(=O)N(C)C[C@H]2Oc3ccc(N(C)C)cc3C(=O)N([C@H](C)CO)C[C@H]2C)cc1 | 1.38% (inactive)
49 | C[C@H](CO)N1C[C@H](C)[C@@H](CN(C)Cc2ccc(C(=O)Nc3ccccc3N)cc2)Oc2c(NC(=O)C3CC3)cccc2C1=O | -6.93% (inactive)
50 | C[C@@H]1CN([C@H](C)CO)C(=O)c2cccc(NC(=O)Nc3ccc4c(c3)OCO4)c2O[C@H]1CN(C)S(=O)(=O)c1ccc(Cl)cc1 | -2.56% (inactive)
51 | CC(C)NC(=O)Nc1ccc2c(c1)C(=O)N([C@@H](C)CO)C[C@@H](C)[C@H](CN(C)C(=O)NC1CCCCC1)O2 | 4.32% (inactive)
52 | CC(C)NC(=O)Nc1ccc2c(c1)CC(=O)N([C@H](C)CO)C[C@@H](C)[C@H](CN(C)S(=O)(=O)c1ccccc1)O2 | 9.86% (inactive)
53 | Cc1noc(C)c1NC(=O)N(C)C[C@H]1Oc2c(NS(=O)(=O)c3cccs3)cccc2C(=O)N([C@@H](C)CO)C[C@@H]1C | 3.62% (inactive)
54 | C[C@@H]1CN([C@@H](C)CO)C(=O)c2cc(NC(=O)CCN3CCOCC3)ccc2O[C@@H]1CN(C)S(=O)(=O)c1ccccc1 | 8.45% (inactive)
55 | Cc1noc(C)c1NC(=O)N(C)C[C@H]1OCCCC[C@@H](C)Oc2ccc(NC(=O)NC(C)C)cc2C(=O)N([C@H](C)CO)C[C@@H]1C | -5.7% (inactive)
56 | COc1ccc(NC(=O)N(C)C[C@@H]2Oc3ccc(NC(=O)Cn4cnnn4)cc3C(=O)N([C@H](C)CO)C[C@@H]2C)cc1 | 6.28% (inactive)

Reference: PubChem BioAssay AID488910 (Broad Institute, 2010)
